IDH1 R132H inh: blocks human IDH1 R132H reductase activity; diaphorase/resazurin fluorescence, 60 min; inhibition, % at 10 µM; AID 624101; 0.18% of 70,000 active; O75874; in the data active means inhibition above about 34%; inconclusive means no clear call, values can overlap the other calls; inactive means below about 11%
Target sequence (O75874 whole entry R132H): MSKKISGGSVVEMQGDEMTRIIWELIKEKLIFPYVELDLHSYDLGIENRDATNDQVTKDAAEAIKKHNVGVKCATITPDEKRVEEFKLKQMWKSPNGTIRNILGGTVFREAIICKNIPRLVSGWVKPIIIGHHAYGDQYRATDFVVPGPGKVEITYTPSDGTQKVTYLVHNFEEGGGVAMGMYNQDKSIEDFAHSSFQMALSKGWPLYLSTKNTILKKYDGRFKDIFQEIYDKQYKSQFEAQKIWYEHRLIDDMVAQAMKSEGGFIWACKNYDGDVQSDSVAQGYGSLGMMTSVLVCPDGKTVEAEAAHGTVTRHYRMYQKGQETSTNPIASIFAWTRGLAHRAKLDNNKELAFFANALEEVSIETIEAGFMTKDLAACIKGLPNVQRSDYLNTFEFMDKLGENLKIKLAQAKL
GASC1 inh: KDM4C (human) demethylase inhibition; Q9H3R0; 0.15% of 96,000 active; inhibition, % at 12.5 µM; GST-KDM4C 2-372, H3K9me3 peptide, LANCE TR-FRET; AID 720574;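 active means mean replicate inhibition above about 25%, with at least 55% of replicates also reaching it, limit read from the data, passing the limit was not always enough; inconclusive means only one of those two conditions met; inactive means neither condition met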
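System: N-terminal GST-fused human GASC-1 (KDM4C) fragment, residues 2-372 / Amount: 10 nM GST-KDM4C in enzyme reaction / Also added: H3K9me3 peptide with Fe(II)/2OG / Times: 30 min demethylation and 1 h detection at room temperature / Signal: LANCE TR-FRET / Read-out basis: Fall in 671/618 emission ratio as inhibition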
T cruzi growth-1: blocks T. cruzi growth in NIH3T3 culture | T. cruzi beta-gal in NIH3T3, GalScreen luminescence, 90 h | inhibition, % at 8.34 µM | 5.9% of 77,000 active;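 active means mean inhibition above about 93%, with at least 55% of replicates each passing it, limit read from the data, passing the limit was not always enough; inconclusive means only one of those two conditions holds; inactive means neither condition holds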
Pf Dd2 growth: blocks growth of Plasmodium falciparum Dd2 parasites; P. falciparum Dd2 growth, SYBR Green, 72 h; active compounds read low; activity change, % at 10 µM; 2.3% of 94,000 active; in the data active means activity change below about -80%; inconclusive means no clear call, values can overlap the other calls
T cruzi growth-2: Trypanosoma cruzi proliferation inhibition. shares compounds with T cruzi growth-1. T. cruzi beta-gal in NIH3T3, GalScreen luminescence, 90 h. inhibition, % at 8.35 µM. 72% of 5,600 active. AID 651739;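 active means mean replicate inhibition above about 95% and at least 55% of replicates individually reaching it, limit read from the data; inconclusive means only one of the two criteria is met; inactive means neither criterion is met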
T cruzi growth-3: inhibitors of T. cruzi proliferation. shares compounds with T cruzi growth-1. T. cruzi beta-gal in NIH3T3, GalScreen luminescence, 90 h. inhibition, % at 2.09 µM. 21% of 5,600 active. AID 651740;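 active means mean inhibition above about 95%, with at least 55% of replicates also reaching it, limit read from the data; inconclusive means meets just one of the two conditions; inactive means meets neither condition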
NIH3T3 tox: NIH/3T3 (mouse) viability loss | cytotoxicity (signal decrease), % at 8.35 µM | shares compounds with T cruzi growth-1 | 14% of 5,600 active | NIH/3T3 viability, CellTiter-Glo ATP luminescence, 90 h | AID 651742;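 active means mean signal decrease across replicates above about 35% based on untreated-well scatter, with enough replicates individually passing, limit read from the data; inconclusive means no rule stated though some were filed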
NIH3T3 tox 2: NIH/3T3 (mouse) viability loss. shares compounds with T cruzi growth-1. NIH/3T3 viability, CellTiter-Glo ATP luminescence, 90 h. inhibition, % at 24.9 µM. 56% of 5,600 active. AID 651744;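 active means mean loss of cell viability signal at or above a set limit, and enough replicates individually reaching it; inconclusive means meets only the mean limit or only the replicate share; inactive means meets neither condition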
A number is an active result; i = inactive; ? = inconclusive; nt = not tested or not shown; ! = not active in a repeat. Hits are enriched below; roughly 5.8% of the tested compounds scored in any of these assays.

SMILES	IDH1 R132H inh	GASC1 inh	T cruzi growth-1	Pf Dd2 growth	T cruzi growth-2	T cruzi growth-3	NIH3T3 tox	NIH3T3 tox 2
C[C@H]1CN([C@@H](C)CO)C(=O)c2cccc(NC(=O)C3CCCCC3)c2O[C@H]1CN(C)Cc1ccc(C(=O)Nc2ccccc2N)cc1	nt	i	i	i	nt	nt	nt	nt
CCC(=O)NC[C@@H]1[C@H](c2ccc(-c3cccc(F)c3)cc2)[C@@H](CO)N1C(=O)CC	nt	i	101	i	i	i	i	i
Cc1noc(C)c1S(=O)(=O)Nc1ccc2c(c1)C(=O)N([C@H](C)CO)C[C@@H](C)[C@@H](CN(C)C(=O)Nc1cccc3ccccc13)O2	i	i	i	i	nt	nt	nt	nt
C[C@@H]1CN([C@H](C)CO)C(=O)Cc2cc(N(C)C)ccc2O[C@@H]1CN(C)Cc1ccc2c(c1)OCO2	i	i	i	i	nt	nt	nt	nt
CN(C)C(=O)c1cccc(-c2ccc3c(c2)[C@H]2[C@H](CCN2C(=O)C2CC2)[C@H](CO)N3)c1	nt	i	99	i	105	i	i	i
C[C@@H]1CCCCO[C@@H](CN(C)S(=O)(=O)c2cccs2)[C@H](C)CN([C@H](C)CO)C(=O)c2cc(NS(=O)(=O)c3ccc(Cl)cc3)ccc2O1	i	i	i	i	nt	nt	nt	nt
C[C@@H]1CCCCO[C@@H](CN(C)C(=O)Nc2ccc3c(c2)OCO3)[C@H](C)CN([C@H](C)CO)C(=O)c2cc(NC(=O)Nc3ccc(F)cc3)ccc2O1	i	i	102	i	104	i	i	i
C[C@H]1CCCCO[C@H](CN(C)S(=O)(=O)c2cccs2)[C@@H](C)CN([C@@H](C)CO)C(=O)c2cc(NC(=O)Nc3cccc4ccccc34)ccc2O1	i	i	i	i	nt	nt	nt	nt
C[C@@H]1CN([C@H](C)CO)C(=O)c2cc(NC(=O)Cc3ccccc3)ccc2O[C@@H](C)CCCCO[C@H]1CN(C)S(=O)(=O)c1ccc(Cl)cc1	nt	i	96	-82	107	i	i	i
C[C@H]1CN([C@@H](C)CO)S(=O)(=O)c2ccc(C#CC3CCCC3)cc2O[C@@H]1CN(C)C(=O)Cc1ccncc1	nt	i	121.9	i	104.6	i	i	100.8
CNC[C@@H]1Oc2cc(C#Cc3ccccc3OC)ccc2S(=O)(=O)N([C@H](C)CO)C[C@H]1C	i	i	102	nt	102	i	i	103
CCCC#Cc1ccc([C@H]2[C@@H](CO)N3CCCCN(Cc4cccnc4)C[C@@H]23)cc1	nt	i	110	i	101	i	43	78
C[C@@H]1CN([C@@H](C)CO)C(=O)c2cccc(NC(=O)c3ccc(-c4nccs4)cc3)c2O[C@@H]1CN(C)Cc1ccc(C(F)(F)F)cc1	i	i	?	i	110.9	102.4	i	i
C[C@@H]1CN([C@@H](C)CO)C(=O)c2c(c3ccccc3n2C)-c2ccccc2CO[C@@H]1CN(C)S(=O)(=O)c1ccc(Cl)cc1	i	i	100	-87	98	102	i	66
N#Cc1cc2c(nc1SCC(=O)Nc1cccc(F)c1)CCCCC2	i	nt	nt	nt	nt	nt	nt	nt
C[C@@H]1CN([C@H](C)CO)C(=O)c2cc(NC(=O)CCN3CCOCC3)ccc2O[C@H]1CN(C)Cc1ccc(Cl)c(Cl)c1	i	i	i	i	nt	nt	nt	nt
Cc1cccc(-c2ccc([C@H]3[C@H](CO)N4CCCCN(C(=O)c5cccnc5)C[C@@H]34)cc2)c1	nt	i	116	i	102	i	39	32
C[C@@H]1CCCCO[C@H](CN(C)Cc2ccncc2)[C@@H](C)CN([C@H](C)CO)C(=O)c2cc(N(C)C)ccc2O1	i	i	108!	i	i	i	i	i
O=C(C[C@@H]1CC[C@H]2[C@@H](COC[C@@H](O)CN2Cc2cccc(-c3ccncc3)c2)O1)N1CCCCC1	nt	i	i	i	nt	nt	nt	nt
Cc1ccc(S(=O)(=O)N(C)C[C@@H]2Oc3ncc(C#Cc4ccc(F)cc4)cc3C(=O)N([C@H](C)CO)C[C@@H]2C)cc1	i	i	i	i	nt	nt	nt	nt
Cc1ccc(S(=O)(=O)N(C)C[C@H]2OCCCC[C@H](C)Oc3ccc(NC(=O)Nc4ccc5c(c4)OCO5)cc3C(=O)N([C@H](C)CO)C[C@@H]2C)cc1	nt	i	nt	i	nt	nt	nt	nt
C[C@@H]1CN([C@@H](C)CO)C(=O)c2c(c3ccccc3n2C)-c2ccccc2CO[C@H]1CN(C)C(=O)Nc1ccnc(N2CCOCC2)c1	nt	i	nt	i	nt	nt	nt	nt
Cc1noc(C)c1NC(=O)Nc1cccc2c1O[C@@H](CN(C)S(=O)(=O)c1ccccc1)[C@@H](C)CN([C@H](C)CO)C2=O	i	i	i	i	nt	nt	nt	nt
CNC[C@H]1OCCCC[C@H](C)Oc2ccc(NC(=O)CCCN(C)C)cc2C(=O)N([C@H](C)CO)C[C@@H]1C	i	i	100!	i	i	i	i	i
Cc1noc(C)c1NC(=O)N(C)C[C@H]1Oc2ccc(NC(=O)CCCCCC(=O)Nc3ccccc3N)cc2CC(=O)N([C@H](C)CO)C[C@H]1C	i	i	i	i	nt	nt	nt	nt
SMILES	IDH1 R132H inh	GASC1 inh	T cruzi growth-1	Pf Dd2 growth	T cruzi growth-2	T cruzi growth-3	NIH3T3 tox	NIH3T3 tox 2
CO[C@@H]1CN(C)C(=O)c2cc(NS(=O)(=O)c3ccccc3)ccc2OC[C@H](C)N(Cc2nccs2)C[C@@H]1C	i	i	110.5	i	i	i	i	44.8
O=C(C[C@@H]1CC[C@H]2[C@@H](COC[C@@H](O)CN2C(=O)Nc2cccc(Cl)c2)O1)N1CCCCC1	nt	i	95	i	i	i	i	i
CC(C)NC(=O)N[C@H]1C=C[C@@H](CC(=O)NCCN2CCCC2)O[C@@H]1CO	i	i	nt	i	nt	nt	nt	nt
C[C@@H]1CN([C@@H](C)CO)S(=O)(=O)c2ccc(C3=CCCC3)cc2O[C@@H]1CN(C)Cc1cccnc1	nt	i	100	i	?	i	?	46
CN(C)C(=O)c1ccc(-c2ccc([C@H]3[C@H]4CN(C(=O)C5CCCCC5)CC(=O)N4[C@H]3CO)cc2)cc1	nt	i	nt	i	nt	nt	nt	nt
COc1ccc(-c2ccc3c(c2)[C@@H]2[C@@H](CCN2C(=O)c2ccncc2)[C@H](CO)N3C)cc1	nt	i	?	i	108.4	i	i	i
C[C@H]1CN([C@@H](C)CO)S(=O)(=O)c2ccc(C#CC3CCCC3)cc2O[C@H]1CN(C)CC1CC1	i	i	?	i	i	i	48	104
C[C@H]1CN([C@@H](C)CO)C(=O)Cc2cc(N(C)C)ccc2O[C@@H]1CN(C)Cc1ccc(C(F)(F)F)cc1	i	i	119	i	111	i	i	i
O=C(NCC[C@@H]1CC[C@H](NC(=O)C2CCCC2)[C@H](CO)O1)c1cnccn1	i	i	nt	i	nt	nt	nt	nt
C[C@H](CO)N1C[C@H](C)[C@@H](CN(C)C(=O)Nc2ccc(F)cc2)OCCCC[C@H](C)Oc2ccc(NC(=O)Cc3ccccc3)cc2C1=O	nt	i	98.0	i	?	i	i	i
N#C[C@H]1[C@@H](c2ccc(-c3cccc(F)c3)cc2)[C@H](CO)N1C(=O)NC1CCCC1	nt	i	i	i	nt	nt	nt	nt

Screens deposited in PubChem BioAssay by Broad Institute.
